Assay results as given in ChEMBL document CHEMBL1156121, “Synthesis and antioxidant properties of some novel 5H-dibenz[b,f]azepine derivatives in different in vitro model systems” (Eur J Med Chem, 2010).
Activity calls are given as the source filed them. No cut-off for these calls is given here.

Columns and labels:
Blood [1] = assay: Antioxidant activity against copper-induced low density lipoprotein oxidation in human blood assessed as malonoldehyde formation by thiobarbituric acid method; type: functional, tissue-based
Outline: (§1)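 Human LDL isolated from fasting volunteers' plasma by ultracentrifugation, then dialysed against PBS pH 7.4 (0.1 mg LDL protein/mL). Compounds at 10 and 25 were incubated with LDL and 40 µL of 2 mM CuSO4 in 50 mM phosphate buffer pH 7.4 at 37 °C. Controls were run without compound and without copper. Aliquots taken at 2, 4 and 6 h were heated with TBA/TCA at 95 °C for 45 min. TBARS (MDA) was read at 532 nm.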

[2] = Antioxidant activity assessed as reduction of […]/ferricyanide complex; type: functional
Outline: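 Oyaizu method. Compounds (50 and 100) were incubated in 0.2 M phosphate buffer pH 6.6 with 1% potassium ferricyanide at 50 °C for 20 min. After adding 10% TCA and centrifuging, the supernatant was diluted with water and mixed with 0.1% FeCl3, then A700 was read. Values are means of three independent samples.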

[3] = system: Radical scavenging activity; assay: Antioxidant activity assessed as DPPH radical scavenging activity; type: functional
Outline: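 Ethanolic compound solutions (10, 25, 50, 100, 200, 500) were mixed with 0.1 mM DPPH in ethanol (4 mL to 1 mL sample) and kept in the dark at room temperature for 20 min. A517 was compared with a compound-free blank, giving % inhibition = (A0−A1)/A0×100. IC50 was read from the plot of % scavenging against concentration.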

[4] = Antioxidant activity against lipid peroxidation at 25 uM by beta-carotene linoleate method; type: functional
Outline: (§2)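 β-Carotene/linoleic acid/Tween-40 emulsion, with chloroform removed, was mixed with compound in ethanol; BHA and ascorbic acid were run at the same concentrations as references. Absorbance was read at 470 nm at t=0 and then every 30 min to 180 min. Results are given as % antioxidant activity, mean ± SD, n = 3.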

Blood [5] = assay: Antioxidant activity against copper-induced low density lipoprotein oxidation in human blood assessed as malonoldehyde formation at 10 uM after 2 hrs by thiobarbituric acid method; type: functional; outline: as §1
Blood [6] = assay: Antioxidant activity against copper-induced low density lipoprotein oxidation in human blood assessed as malonoldehyde formation at 10 uM after 6 hrs by thiobarbituric acid method; type: functional; outline: as §1
Blood [7] = assay: Antioxidant activity against copper-induced low density lipoprotein oxidation in human blood assessed as malonoldehyde formation at 25 uM after 2 hrs by thiobarbituric acid method; type: functional; outline: as §1
[8] = Antioxidant activity against lipid peroxidation at 50 uM by beta-carotene linoleate method; type: functional; outline: as §2
Blood [9] = assay: Antioxidant activity against copper-induced low density lipoprotein oxidation in human blood assessed as malonoldehyde formation at 25 uM after 6 hrs by thiobarbituric acid method; type: functional; outline: as §1

For `O=C(CCNc1cccc(O)c1)N1c2ccccc2C=Cc2ccccc21`, the Activity (Blood [1]) was “Active”, the Activity [2] was “Dose-dependent effect” and the IC50 [3] was 17.4 µM.

`O=C1O[C@H]([C@@H](O)CO)C(O)=C1O` [ASCORBIC ACID] showed an IC50 [3] of 13.2 µM.

For `COc1cc(NCCC(=O)N2c3ccccc3C=Cc3ccccc32)ccc1O`, the Activity [4] was 91.5%, the Activity (Blood [5]) was 56.13% and the Activity [2] was “Dose-dependent effect”. It also gave an Activity (Blood [6]) of 72.93%, an Activity (Blood [7]) of 70.41% and an Activity [8] of 91.3%. The IC50 [3] was 13.9 µM and the Activity (Blood [9]) was 89.61%.

In the case of `COc1ccc(O)c(C(C)(C)C)c1.COc1ccc(O)cc1C(C)(C)C` [BUTYLATED HYDROXYANISOLE], the IC50 [3] is reported as 14.1 µM.

In the case of `O=C(CCNc1ccc(O)cc1)N1c2ccccc2C=Cc2ccccc21`, the Activity [4] is reported as 87.1%, the Activity (Blood [1]) is reported as “Active” and the Activity [2] is reported as “Dose-dependent effect”. It also gave an Activity [8] of 88.7% and an IC50 [3] of 15.3 µM.

With `O=C(CCNc1ccc(O)c([N+](=O)[O-])c1)N1c2ccccc2C=Cc2ccccc21` the Activity [4] was 88.4%, the Activity (Blood [1]) was “Active” and the Activity [2] was “Dose-dependent effect”. The Activity [8] was 90% and the IC50 [3] was 14.8 µM.

With `O=C(CCNc1ccccc1O)N1c2ccccc2C=Cc2ccccc21` the Activity (Blood [1]) was “Active”, the Activity [2] was “Dose-dependent effect” and the IC50 [3] was 16.1 µM.

With `O=C(CCCl)N1c2ccccc2C=Cc2ccccc21` the Activity (Blood [5]) was 5.34%, the Activity (Blood [1]) was “inactive” and the Activity [2] was “inactive”. The Activity (Blood [6]) was 8.87%, the Activity (Blood [7]) was 7.43% and the Activity [3] was “inactive”. It also gave an Activity (Blood [9]) of 12.43%.
